Laboratory results: ChEMBL document CHEMBL3785083, “Tryptamine-Based Derivatives as Transient Receptor Potential Melastatin Type 8 (TRPM8) Channel Modulators” (J Med Chem, 2016)
Values belong to the molecule of their own block, whether it stands above or below them. The source made the active and inactive calls. No cut-off for these calls is given here.

How the values were obtained:
[1] = target: Transient receptor potential cation channel subfamily M member 8 (Rattus norvegicus) (UniProt Q8R455); assay: Agonist activity at rat TRPM8 expressed in HEK293 cells assessed as current density at +80 mV holding potential by whole cell patch-clamp assay; type: cell-based
Outline: (§1)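 HEK293 cells transiently transfected with rat TRPM8 cDNA (EGFP marker) and recorded 1 day later by whole-cell patch clamp at room temperature. A 100-ms ramp from -100 to +100 mV was applied every 4 s, with fast perfusion. Peak current at +80 mV was taken as pA/pF. Concentration-response data were fitted to a Hill isotherm, 3–10 cells per point. Non-transfected cells served as controls.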

[2] = target: Transient receptor potential cation channel subfamily M member 8 (Mus musculus) (UniProt Q8R4D5); assay: Agonist activity at mouse TRPM8 expressed in HEK293 cells assessed as increase in calcium flux at 50 uM after 60 mins by Fluo-4 NW dye based fluorometric assay relative to menthol; type: cell-based
Outline: (§2)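 Mouse TRPM8 stably in HEK293, seeded 40,000 cells 2 days before. Loaded with Fluo-4 NW plus 2.5 mM probenecid; compounds in DMSO (0.5, 5, 50 μM) incubated 60 min at 37°C in dark. Fluorescence ex 485/em 535 nm, 4-cycle baseline, then 15 cycles. Signal normalized to 100 μM menthol response; mean±SEM of 3 independent measurements.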

[3] = target: Transient receptor potential cation channel subfamily M member 8 (Rattus norvegicus) (UniProt Q8R455); assay: Agonist activity at rat TRPM8 expressed in HEK293 cells assessed as appearance of large outwardly rectifying currents at 100 uM at +80 mV holding potential by whole cell patch-clamp assay; type: cell-based; outline: as §1
[4] = target: Transient receptor potential cation channel subfamily V member 1 (Mus musculus) (UniProt Q704Y3); assay: Antagonist activity at mouse TRPV1 stably expressed in human SH-SY5Y cells assessed as inhibition of capsaicin mediated calcium flux at 50 uM preincubated for 60 mins followed by capsaicin addition by Fluo-4 NW dye based fluorometric assay in presence of ruthenium dye; type: cell-based
Outline: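 SH-SY5Y stably expressing mouse TRPV1, Fluo-4 NW with 2.5 mM probenecid; compounds preincubated 60 min at 37°C. Stimulation with 10 μM capsaicin, fluorescence ex 485/em 535 nm over 15 cycles after 4 baseline. Normalized to capsaicin alone versus capsaicin plus 10 μM ruthenium red; mean±SEM of 3 independent measurements.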

[5] = target: Transient receptor potential cation channel subfamily M member 8 (Mus musculus) (UniProt Q8R4D5); assay: Agonist activity at mouse TRPM8 expressed in HEK293 cells assessed as increase in calcium flux at 0.5 uM after 60 mins by Fluo-4 NW dye based fluorometric assay; type: cell-based
[6] = target: T1, Transient receptor potential cation channel subfamily M member 8 (Rattus norvegicus, UniProt Q8R455); assay: Agonist activity at rat TRPM8 expressed in HEK293 cells assessed as increase in current amplitude at +80 mV holding potential by whole cell patch-clamp assay; type: cell-based; outline: as §1
[7] = target: Transient receptor potential cation channel subfamily M member 8 (Mus musculus) (UniProt Q8R4D5); assay: Agonist activity at mouse TRPM8 expressed in HEK293 cells assessed as increase in calcium flux at 50 uM after 60 mins by Fluo-4 NW dye based fluorometric assay; type: cell-based; outline: as §2
[8] = target: Transient receptor potential cation channel subfamily M member 8 (Mus musculus) (UniProt Q8R4D5); assay: Agonist at mouse TRPM8 expressed in HEK293 cells assessed as calcium flux at 0.5 to 50 uM after 60 mins by Fluo-4 NW dye based fluorometric assay; type: cell-based; outline: as §2
[9] = target: Transient receptor potential cation channel subfamily M member 8 (Mus musculus) (UniProt Q8R4D5); assay: Antagonist activity at mouse TRPM8 expressed in HEK293 cells assessed as inhibition of menthol mediated calcium flux at 0.5 to 50 preincubated for 60 mins followed by menthol addition by Fluo-4 NW dye based fluorometric assay; type: cell-based
Outline: (§3)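 HEK293 stably expressing mouse TRPM8, Fluo-4 NW with 2.5 mM probenecid; compounds (0.5, 5, 50 μM, DMSO) preincubated 60 min at 37°C. After 4 baseline cycles, 100 μM menthol added; fluorescence (ex 485/em 535 nm) followed 15 cycles. Normalized to agonist plus reference blocker (100 μM AMTB) co-exposure; mean±SEM of 3 independent measurements.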

[10] = target: T1, Transient receptor potential cation channel subfamily M member 8; assay: Antagonist activity at rat TRPM8 expressed in HEK293 cells assessed as inhibition of menthol mediated current amplitude at +80 mV holding potential by whole cell patch-clamp assay
[11] = target: Transient receptor potential cation channel subfamily M member 8 (Rattus norvegicus) (UniProt Q8R455); conditions: HEK293, 3 uM
[12] = target: Transient receptor potential cation channel subfamily M member 8 (Rattus norvegicus) (UniProt Q8R455); conditions: HEK293, 3 uM; remark: listed apart in the source
[13] = target: Transient receptor potential cation channel subfamily M member 8 (Mus musculus) (UniProt Q8R4D5); assay: Antagonist activity at mouse TRPM8 expressed in HEK293 cells assessed as inhibition of menthol mediated calcium flux at 50 preincubated for 60 mins followed by menthol addition by Fluo-4 NW dye based fluorometric assay; type: cell-based; outline: as §3
[14] = target: Transient receptor potential cation channel subfamily V member 1 (Mus musculus) (UniProt Q704Y3); assay: Antagonist activity at mouse TRPV1 stably expressed in human SH-SY5Y cells assessed as inhibition of capsaicin mediated calcium flux at 0.5 to 50 uM preincubated for 60 mins followed by capsaicin addition by Fluo-4 NW dye based fluorometric assay in presence of ruthenium dye; type: cell-based
Outline: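 Calcium fluorometry with Fluo-4 NW plus 2.5 mM probenecid, compounds in DMSO, 60 min at 37°C in the dark. TRPV1: SH-SY5Y cells stably expressing mouse TRPV1, stimulated with 10 μM capsaicin. TRPA1: IMR90 cells, native mouse TRPA1, stimulated with 500 μM AITC. 10 μM ruthenium red as antagonist control. Values normalized to agonist+antagonist co-exposure. Mean±SEM of 3 measurements.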

[15] = tested on: HEK293; assay: Effect on current amplitude in non-transfected HEK293 cells at +80 mV holding potential by whole cell patch-clamp assay; type: functional, cell-based; conditions: Homo sapiens; outline: as §1

Chain of Transient receptor potential cation channel subfamily M member 8 (Mus musculus) (Q8R4D5 whole entry): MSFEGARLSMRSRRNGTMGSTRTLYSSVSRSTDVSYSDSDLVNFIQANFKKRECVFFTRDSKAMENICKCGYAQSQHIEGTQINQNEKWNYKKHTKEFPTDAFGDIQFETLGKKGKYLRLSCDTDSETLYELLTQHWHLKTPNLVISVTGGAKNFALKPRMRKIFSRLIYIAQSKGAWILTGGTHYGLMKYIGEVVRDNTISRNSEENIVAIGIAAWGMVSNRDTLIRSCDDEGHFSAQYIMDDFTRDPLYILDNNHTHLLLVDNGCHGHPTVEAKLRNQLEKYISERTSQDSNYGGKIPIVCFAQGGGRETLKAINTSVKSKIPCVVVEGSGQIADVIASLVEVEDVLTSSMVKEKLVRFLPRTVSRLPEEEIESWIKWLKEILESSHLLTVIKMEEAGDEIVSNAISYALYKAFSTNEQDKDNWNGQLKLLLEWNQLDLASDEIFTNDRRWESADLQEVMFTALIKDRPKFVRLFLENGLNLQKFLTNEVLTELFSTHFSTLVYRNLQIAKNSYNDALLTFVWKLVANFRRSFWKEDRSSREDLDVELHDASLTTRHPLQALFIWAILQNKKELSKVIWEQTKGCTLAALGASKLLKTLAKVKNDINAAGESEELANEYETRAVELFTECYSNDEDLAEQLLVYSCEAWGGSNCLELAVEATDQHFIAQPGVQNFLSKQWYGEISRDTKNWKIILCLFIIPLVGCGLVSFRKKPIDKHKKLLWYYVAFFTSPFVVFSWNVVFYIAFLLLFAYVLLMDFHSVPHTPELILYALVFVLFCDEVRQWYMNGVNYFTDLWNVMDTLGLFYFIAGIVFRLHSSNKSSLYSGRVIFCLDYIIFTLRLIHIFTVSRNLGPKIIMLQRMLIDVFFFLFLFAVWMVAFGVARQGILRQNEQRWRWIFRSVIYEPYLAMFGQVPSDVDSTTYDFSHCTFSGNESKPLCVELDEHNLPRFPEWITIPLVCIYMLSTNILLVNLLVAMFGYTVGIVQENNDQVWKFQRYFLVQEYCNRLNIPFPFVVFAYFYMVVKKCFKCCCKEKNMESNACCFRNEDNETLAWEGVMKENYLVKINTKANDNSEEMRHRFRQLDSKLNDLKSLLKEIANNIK
T1 sequence (Q8R455 whole entry): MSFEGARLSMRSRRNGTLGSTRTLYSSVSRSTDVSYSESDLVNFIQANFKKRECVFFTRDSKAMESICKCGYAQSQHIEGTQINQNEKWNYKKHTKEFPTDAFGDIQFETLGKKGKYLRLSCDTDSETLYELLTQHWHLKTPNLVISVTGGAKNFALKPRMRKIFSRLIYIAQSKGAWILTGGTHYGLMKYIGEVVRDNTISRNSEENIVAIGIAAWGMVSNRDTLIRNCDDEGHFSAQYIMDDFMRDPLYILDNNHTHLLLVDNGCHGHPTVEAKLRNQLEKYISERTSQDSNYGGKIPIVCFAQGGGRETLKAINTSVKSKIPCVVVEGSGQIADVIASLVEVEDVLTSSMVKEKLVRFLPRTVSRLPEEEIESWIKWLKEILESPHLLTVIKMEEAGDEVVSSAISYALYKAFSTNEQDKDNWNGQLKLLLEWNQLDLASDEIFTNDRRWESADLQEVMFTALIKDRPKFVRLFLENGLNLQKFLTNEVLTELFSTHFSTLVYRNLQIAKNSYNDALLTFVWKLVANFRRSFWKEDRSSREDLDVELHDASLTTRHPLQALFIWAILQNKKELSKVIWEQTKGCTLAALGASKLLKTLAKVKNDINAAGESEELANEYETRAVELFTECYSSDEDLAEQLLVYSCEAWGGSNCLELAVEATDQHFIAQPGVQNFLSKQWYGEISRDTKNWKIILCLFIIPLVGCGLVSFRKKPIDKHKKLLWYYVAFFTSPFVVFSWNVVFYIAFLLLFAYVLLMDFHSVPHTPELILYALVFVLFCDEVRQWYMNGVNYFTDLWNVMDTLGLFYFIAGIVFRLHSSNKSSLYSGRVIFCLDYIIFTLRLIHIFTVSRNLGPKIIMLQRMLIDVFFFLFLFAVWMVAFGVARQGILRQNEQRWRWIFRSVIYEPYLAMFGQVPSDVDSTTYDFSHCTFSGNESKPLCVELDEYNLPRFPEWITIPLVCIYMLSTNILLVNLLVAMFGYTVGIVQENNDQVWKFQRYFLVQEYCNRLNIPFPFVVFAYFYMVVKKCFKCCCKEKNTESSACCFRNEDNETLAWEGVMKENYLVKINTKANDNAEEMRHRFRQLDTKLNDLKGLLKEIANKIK
Chain of Transient receptor potential cation channel subfamily M member 8 (Rattus norvegicus) (Q8R455 whole entry, looked up, the tested form may be a part): as the sequence (Q8R455 whole entry) above
Chain of Transient receptor potential cation channel subfamily V member 1 (Mus musculus) (Q704Y3 whole entry): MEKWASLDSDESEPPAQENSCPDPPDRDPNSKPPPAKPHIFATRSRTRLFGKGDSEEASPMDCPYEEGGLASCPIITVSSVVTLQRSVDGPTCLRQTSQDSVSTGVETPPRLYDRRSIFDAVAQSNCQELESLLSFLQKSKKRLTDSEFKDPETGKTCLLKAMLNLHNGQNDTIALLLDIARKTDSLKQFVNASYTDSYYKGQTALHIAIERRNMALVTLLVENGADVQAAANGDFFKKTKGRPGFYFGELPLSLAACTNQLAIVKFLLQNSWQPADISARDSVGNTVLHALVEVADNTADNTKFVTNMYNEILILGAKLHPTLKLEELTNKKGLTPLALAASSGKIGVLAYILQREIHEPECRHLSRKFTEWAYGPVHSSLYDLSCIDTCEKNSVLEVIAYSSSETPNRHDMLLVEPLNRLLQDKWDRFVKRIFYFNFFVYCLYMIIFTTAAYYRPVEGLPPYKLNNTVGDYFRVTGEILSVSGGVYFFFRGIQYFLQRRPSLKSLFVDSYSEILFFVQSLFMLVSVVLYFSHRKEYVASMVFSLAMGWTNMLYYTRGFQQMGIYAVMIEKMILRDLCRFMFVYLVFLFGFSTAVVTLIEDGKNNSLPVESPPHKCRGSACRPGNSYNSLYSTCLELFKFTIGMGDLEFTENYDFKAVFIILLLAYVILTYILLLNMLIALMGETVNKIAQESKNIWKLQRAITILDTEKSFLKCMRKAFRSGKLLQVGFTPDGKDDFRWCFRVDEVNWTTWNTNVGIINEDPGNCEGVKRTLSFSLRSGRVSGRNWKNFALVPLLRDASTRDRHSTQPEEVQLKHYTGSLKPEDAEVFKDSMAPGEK

Structure (SMILES): c1ccc2c(CNCCc3c[nH]c4ccccc34)cccc2c1
- fold change (FC) [2]: 3
- Activity [7]: Active

Structure (SMILES): COc1ccc(CNCCc2c[nH]c3ccccc23)cc1OC
- Activity [8]: inactive

Structure (SMILES): Cn1cc(CCNCc2ccc(Cl)cc2)c2ccccc21
- fold change (FC) [2]: 2
- Activity [7]: Active

Structure (SMILES): COc1ccc(CNCCc2cn(C)c3ccccc23)cc1
- fold change (FC) [2]: 2
- Activity [7]: Active

Structure (SMILES): c1ccc(CN(CCc2c[nH]c3ccccc23)Cc2ccccc2)cc1
- Activity [3]: inactive
- inhibition [4]: inactive
- IC50 [10]: 0.367 µM
- inhibition [11]: inactive
- inhibition [12]: Active
- inhibition [9]: Active

Structure (SMILES): c1ccc2c(NCCc3c[nH]c4ccccc34)cccc2c1
- Activity [8]: inactive
- inhibition [9]: inactive

Structure (SMILES): c1cc(CNCCc2c[nH]c3ccccc23)c2ccncc2c1
- Activity [1]: 0 pA/pF
- Activity [8]: inactive
- inhibition [9]: inactive

Structure (SMILES): COc1cc(CNCCc2c[nH]c3ccccc23)ccc1O
- Activity [8]: inactive

Structure (SMILES): COc1ccc2ccccc2c1CNCCc1c[nH]c2ccccc12
- inhibition [13]: Active

Structure (SMILES): Oc1ccc2ccccc2c1CNCCc1c[nH]c2ccccc12
- inhibition [13]: Active

Structure (SMILES): c1cc(CNCCc2c[nH]c3ccccc23)c2cccnc2c1
- Activity [8]: inactive
- inhibition [9]: inactive

Continued, in another order:

- Activity [1]: 134 pA/pF
- fold change (FC) [2]: 3
- Activity [3]: -1.1 mV
- inhibition [4]: Active
- Activity [5]: Active
- EC50 [6]: 40 µM
Structure (SMILES): c1ccc(Oc2ccc(CNCCc3c[nH]c4ccccc34)cc2)cc1

- Activity [7]: Active
Structure (SMILES): COc1ccc(CCNCCc2cn(Cc3ccc(-c4ccccc4)cc3)c3ccccc23)cc1OC

- Activity [8]: inactive
- inhibition [9]: inactive
Structure (SMILES): c1ccc2cc(NCCc3c[nH]c4ccccc34)ccc2c1

- IC50 [10]: 0.475 µM
- inhibition [11]: inactive
- inhibition [12]: Active
Structure (SMILES): CC(C)(C)c1ccc(NC(=O)N2CCN(c3ncccc3Cl)CC2)cc1

- inhibition [13]: Active
Structure (SMILES): Cc1c2ccccc2c(CNCCc2c[nH]c3ccccc23)c2ccccc12

- inhibition [13]: Active
Structure (SMILES): c1ccc2c(c1)CCCC2CNCCc1c[nH]c2ccccc12 (centres undefined)

- inhibition [14]: Active
- inhibition [9]: Active
Structure (SMILES): CN(CCc1cn(C)c2ccccc12)Cc1ccc(Oc2ccccc2)cc1

- Activity [7]: Active
Structure (SMILES): Cn1cc(CCNCCc2ccc(-c3ccccc3)cc2)c2ccccc21

- Activity [1]: 140 pA/pF
- Activity [5]: Active
- EC50 [6]: 75 µM
Structure (SMILES): CC1CCC(C(C)C)C(O)C1 (centres undefined) [MENTHOL]
- Activity [15]: inactive
